Apaf1 activ: activators of human Apaf-1 apoptosome, primary screen, biochemical, DEVD-Rh110 fluorescence, uHTS. Apoptotic protease-activating factor 1 (Homo sapiens), O14727. Apaf-1 apoptosome caspase-3 activation; hits give low values. activity change, negative = activation, % at 20 µM. 330,000 tested, 0.31% active. AID 489031, 2010;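 active = activity change at or below -40% at 20 µM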
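Material: reconstituted apoptosome of Apaf-1, cytochrome c, caspase-9, procaspase-3; times: 30 min preincubation, 50 min reaction, room temperature; measured by: fluorescence, 540 nm emission, 480 nm excitation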
Rh110 act interf: Rh110 fluorescence interference by putative Apaf-1 activators, confirmation, artefact control for Apaf-1 activator project, biochemical, 20 µM. fluorescence interference (activity change), % at 20 µM, hits read low. quenched caspase reaction, Ex480/Em540. 980 tested, under 10 active. shares compounds with Apaf1 activ;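 active = mean activity change at or below -40% when tested at 20 µM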
Apaf-1 act conf2: Apaf-1 activators, single-dose retest, confirmation, biochemical, fluorescence, DEVD-Rh110, 20 µM | shares compounds with Apaf1 activ | 980 tested, 5% active | reconstituted apoptosome caspase-3 activity; hits give low values | AID 504617, 2011 | activity change, negative = activation, % at 20 µM;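 active = mean activity change at or below -40%, meaning activation of 40% or more, at 20 µM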
Of the large screens only hits and unclear results are named; the others gave an inactive call (follow-up assays come after a bar, where shown). These entries were drawn from the full list.

CC[C@@H](C)[C@@H]1CN([C@@H](C)CN2CCC[C@H]2CN2C(N)=NC[C@@H]2Cc2ccccc2)C(=N)N1CCCC1CCCC1	none
COc1cc(CCc2ccccc2)c(C(=O)O)c(O)c1C/C=C(/C)CCC=C(C)C	none
O=C1C=C(Nc2ccc(F)cc2)c2ccccc2C1=O	none
COc1ccc(OC)c2c1sc(=NC(=O)C(C)(C)C)n2C	Apaf1 activ -370.3 | Rh110 act interf inactive | Apaf-1 act conf2 inactive
CCOC(=O)c1[nH]c(COC(=O)c2ccccc2NC(=O)c2ccco2)c(C(=O)OCC)c1C	Apaf1 activ -383 | Rh110 act interf inactive | Apaf-1 act conf2 inactive
Cc1cc(SCC(=O)N/N=C/c2ccc(O)c(O)c2O)c(C)cc1Br	none
CCC(Cc1ccccc1)NC(=O)CCn1cccc1 (stereo not given)	Apaf1 activ -220 | Rh110 act interf inactive | Apaf-1 act conf2 inactive
Cc1cc2ccccc2n1CCNC(=O)C1CCCCC1	none
O=C(CCN1CCN(C(c2ccccc2)c2ccccc2)CC1)N/N=C/c1ccc(O)cc1O	Apaf1 activ -236 | Rh110 act interf inactive | Apaf-1 act conf2 inactive
C=CCN(CC=C)Cc1c(O)ccc2c1oc(=O)c1ccccc12	none
COC(=O)c1cccc(-c2ccc(C(c3c(C)[nH][nH]c3=O)c3c(C)[nH][nH]c3=O)o2)c1	none
O=S(=O)(Nc1cc(Sc2ncn[nH]2)c(O)c2ccccc12)c1ccccc1	none
C[C@H](CO)N1C[C@H](C)[C@@H](CN(C)Cc2ccc(Cl)c(Cl)c2)Oc2c(NC(=O)CCC(F)(F)F)cccc2C1=O	none
CCCN(CC(=O)Nc1ccccc1C)C(=O)C1CCCN(C(=O)c2ccc(Cl)cc2)C1 (stereo not given)	none
CCCCCCCCNC(C)C(O)c1ccc(SC(C)C)cc1 (stereo not given)	none
O=C(CCc1ccccc1)N[C@@H]1c2ccccc2CC[C@H]1OCc1ccccc1	Apaf1 activ -41 | Rh110 act interf inactive | Apaf-1 act conf2 inactive
CCN1/C(=C/c2ccc3cc(C)ccc3[n+]2CC)Sc2cc(C)c(C)cc21	none

Assay outcomes deposited in PubChem by Sanford-Burnham Center for Chemical Genomics.
